Test results from publication PMC7379261 (Journal of Peptide Science, 2020).
Converted amounts (≈) assume the structure as drawn. Where a SMILES comes first, the peptide text is derived from it. The star is where a group is joined. hSer(lactone) = O=C1OCC[C@@H]1N*

Columns and labels:
[1] = system: five pathogenic bacterial strains, including three Gram‐positive and two Gram‐negative strains; experiment: Antimicrobial assay; type: cell-based; conditions: read-out: MIC against all pathogenic bacterial strains tested
Procedure, shortened: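 Broth microdilution MIC of a recombinant test peptide (RP-HPLC purified, >95%). E. coli ATCC 12014, S. aureus ATCC 25923, P. acnes ATCC 6919, P. gingivalis ATCC 33277 and S. mutans ATCC 25175 were grown overnight at 37°C in LB or BHI and diluted in the same medium. Serial peptide dilutions were mixed 1:1 with bacteria (final 5 × 10^4 CFU/mL) and incubated 37°C, 24 h. Ampicillin and magainin-2 were positive controls. Three independent repeats, mean ± SD.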

[2] = system: Staphylococcus aureus strain; type: cell-based; conditions: aqueous peptide solution (10 μg/mL) heated at 100°C for 60 min, cooled 30 min
Staphylococcus aureus = type: cell-based; conditions: S. aureus; LB at pH 3.7–8.7
[3] = Degradation assay with resting cell suspensions; type: in vitro ADME; conditions: resting cell suspension of Staphylococcus aureus ATCC 25923, pH 7
Procedure, shortened: (§1)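 Resting-cell peptidase assay. Mid-exponential cultures (OD600 = 0.5) were pelleted at 10,000 g, 15 min, 4°C, washed twice and resuspended 20-fold concentrated in 10 mmol/L phosphate buffer, pH 7.0. Test peptide solution (400 μg/mL) was mixed 1:1 with cells (final 10^8 CFU/mL) and incubated at 37°C, sampled at 30 and 60 min (also 4 h for L. plantarum). Read-out was RP-HPLC peptide remaining versus a no-bacteria control; fragments were identified by LC-MS/MS.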

[4] = Degradation assay with resting cell suspensions; type: in vitro ADME, Lactobacillus plantarum subsp. plantarum; conditions: pH 7
Procedure, shortened: as §1

Row | SMILES | MIC [1] [µg/mL] | MIC against S. aureus strain under the conditions of heat treatment [2] [µg/mL] | MIC within the limits of pH (3.7–8.7) solutions (Staphylococcus aureus) [μg/mL] | metabolised at 1 h, 200 μg/mL [3] [%] | metabolised at 1 h, 200 μg/mL [4] [%]
1 | CC1(C)S[C@@H]2[C@H](NC(=O)[C@H](N)c3ccccc3)C(=O)N2[C@H]1C(=O)O [Ampicillin, ampicillin] | 5 to 7.5 (≈ 14.3 to 21.5 µM) | – | – | – | –
2 | CC[C@H](C)[C@H](NC(=O)[C@H](Cc1c[nH]c2ccccc12)NC(=O)[C@H](CCC(=O)O)NC(=O)[C@H](CCCCN)NC(=O)[C@@H](NC(=O)[C@H](CCCCN)NC(=O)[C@@H](N)CC(N)=O)C(C)C)C(=O)N[C@@H](CCCCN)C(=O)N[C@@H](Cc1ccc(O)cc1)C(=O)N[C@@H](CC(C)C)C(=O)N[C@@H](CCCCN)C(=O)N[C@@H](CO)C(=O)N[C@@H](CC(C)C)C(=O)N[C@@H](Cc1ccccc1)C(=O)N[C@@H](CO)C(=O)N[C@H]1CCOC1=O [LPcin‐YK3] (H-NKVKEWIKYLKSLFS-{hSer(lactone)}) | – | 0.62 | 0.62 | 10.8 | ~79.3
